This is a sample that favours compounds with a hit; in the whole collection about 2.9% have one here.
Cdc25B block = inhibitors of human Cdc25B phosphatase | AID 368 | recombinant Cdc25B, OMFP fluorescence Ex485/Em525 | P30305 | inhibition, %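 (compounds tested at 10 µM final in the well)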 | 65,000 compounds, 0.1% hits; in the data active = inhibition above about 50%
DUSP1 inh = inhibitors of human MKP-1 phosphatase | P28562 | recombinant MKP-1, OMFP hydrolysis fluorescence | inhibition, %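 (compounds tested at a single concentration somewhere between 10 and 100 µM)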 | 65,000 compounds, 0.15% hits | AID 374;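 active = inhibition above about 50%, limit read from the data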;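 note: 0% = DMSO max control wells and 100% = wells with enzyme stopped by NaOH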
BAP1 block = human BAP1 deubiquitinase inhibition | calls only at 20 µM | Q92560 | recombinant BAP1, Ub-AMC hydrolysis fluorescence kinetic; hits give low values | 72,000 compounds, 0.48% hits;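 active = activity remaining at or below 50% of control, provided the compound also passes the data quality filters; inactive = the rest, including low values that fail the filters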;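 note: 100% = DMSO wells rate and 0% = substrate alone blank rate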
Ec RNAP inh = Escherichia coli RNA polymerase inhibition; P0A8V2; E. coli RNA polymerase, fluorescence transcription assay; inhibition, %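 (tested at 10 µM)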; 62,000 compounds, 0.2% hits; AID 559; in the data active = inhibition above about 20%;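 note: 0% = enzyme without compound and 100% = no enzyme blank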
Target sequence (P0A8V2 whole entry, looked up): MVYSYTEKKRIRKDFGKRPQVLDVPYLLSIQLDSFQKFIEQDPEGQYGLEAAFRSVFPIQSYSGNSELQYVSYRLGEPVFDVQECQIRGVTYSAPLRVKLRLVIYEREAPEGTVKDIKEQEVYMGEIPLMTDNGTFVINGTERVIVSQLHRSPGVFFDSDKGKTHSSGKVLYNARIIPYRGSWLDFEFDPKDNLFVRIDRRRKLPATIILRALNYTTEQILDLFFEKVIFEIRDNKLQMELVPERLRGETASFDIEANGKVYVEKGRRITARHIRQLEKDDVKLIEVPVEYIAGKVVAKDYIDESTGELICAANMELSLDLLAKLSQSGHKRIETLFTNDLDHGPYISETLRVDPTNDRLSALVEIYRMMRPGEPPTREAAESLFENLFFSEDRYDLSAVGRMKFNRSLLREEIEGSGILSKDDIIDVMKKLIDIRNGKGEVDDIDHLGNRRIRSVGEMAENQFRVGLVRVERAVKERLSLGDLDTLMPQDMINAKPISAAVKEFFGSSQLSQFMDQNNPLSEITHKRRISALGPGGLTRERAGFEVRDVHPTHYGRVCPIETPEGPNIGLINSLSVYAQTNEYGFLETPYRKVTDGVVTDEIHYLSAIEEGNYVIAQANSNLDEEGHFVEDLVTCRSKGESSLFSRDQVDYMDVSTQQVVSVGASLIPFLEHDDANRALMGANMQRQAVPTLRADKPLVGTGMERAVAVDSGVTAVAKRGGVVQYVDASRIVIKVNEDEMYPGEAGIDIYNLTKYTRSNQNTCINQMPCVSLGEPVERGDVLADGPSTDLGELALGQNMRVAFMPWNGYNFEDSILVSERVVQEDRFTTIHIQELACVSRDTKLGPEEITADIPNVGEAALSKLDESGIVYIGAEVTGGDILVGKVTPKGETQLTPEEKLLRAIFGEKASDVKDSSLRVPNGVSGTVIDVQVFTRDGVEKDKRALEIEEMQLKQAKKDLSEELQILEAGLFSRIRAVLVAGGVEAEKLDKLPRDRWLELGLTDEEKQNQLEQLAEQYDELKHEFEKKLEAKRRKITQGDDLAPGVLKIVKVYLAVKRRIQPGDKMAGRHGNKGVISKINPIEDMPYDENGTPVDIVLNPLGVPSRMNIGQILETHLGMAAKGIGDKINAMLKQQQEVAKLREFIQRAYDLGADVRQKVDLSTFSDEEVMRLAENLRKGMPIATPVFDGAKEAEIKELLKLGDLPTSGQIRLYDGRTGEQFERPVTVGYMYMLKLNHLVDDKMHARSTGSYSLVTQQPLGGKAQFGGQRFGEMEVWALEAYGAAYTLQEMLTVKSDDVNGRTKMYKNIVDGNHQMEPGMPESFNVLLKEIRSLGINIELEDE
tolC growth inh = E. coli tolC mutant growth inhibition; 65,000 compounds, 2.2% hits; E. coli BW25113 tolC mutant growth, OD615; growth inhibition, % at 10 µM (by protocol); AID 573;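 active = growth inhibition at or above a cutoff equal to the mean over every tested compound plus 3 SD, cut at about 60% in these data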;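 note: growth measured after 20 h incubation at 37 °C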
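Signal: optical density read at 615 nm; Assay system: E. coli ΔtolC::kan strain BW25113; Times: 20 h incubation with compound, 37 °C; Dosing: 10 µM final, single dose.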
Hsp90 inh = displaces geldanamycin probe from tumor Hsp90; P07900; NCI-N417 lysate Hsp90, Cy3B-geldanamycin FP displacement; inhibition, % at 30 µM; 64,000 compounds, 0.35% hits; AID 429;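 active = inhibition above 50%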;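 note: 0% = tracer plus lysate wells and 100% = tracer alone without lysate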
* = called active by the depositor; i = inactive; / = no result shown.

SMILES	Cdc25B block	DUSP1 inh	BAP1 block	Ec RNAP inh	tolC growth inh	Hsp90 inh
CC1CN(C2CCN(S(=O)(=O)c3ccccc3)CC2)CC(C)O1 (stereo not drawn)	12	-13	i	22*	2	-3
O=C1CCCC2=C1C(c1cccc(O)c1)Nc1ccc3ccccc3c12 (stereo not drawn)	/	/	i	/	/	/
COc1ccc(NC(=O)c2cc(-c3cc(C)cc(C)c3O)n[nH]2)cc1Cl	2	-3	i	/	96*	2
COc1ccccc1-c1cc(C(F)(F)F)nc(N2CCOCC2)n1	-11	9	/	7	62*	/
CCOCCOC(=O)C1=C(C)NC2=C(C(=O)CCC2)C1c1cc(OC)c(OC)cc1Br (stereo not drawn)	/	/	i	/	/	/
O=C(NCc1ccc2c(c1)OCO2)c1ccc(-c2ccc(Cl)cc2)o1	10	21	/	-1	79*	-1
CC1CCc2c(C(=O)Oc3cccc(-n4cnnn4)c3)csc2C1 (stereo not drawn)	-6	12	/	3	69*	/
Cc1c(Cl)cccc1NC(=O)NC1CCCCC1	3	15	i	-4	-5	1
CCCN(CCC)c1nc(NC2CCN(C(=O)OCC)CC2)nc(OC)n1	-11	27	i	0	81*	-3
O=C(CSc1nnc(CNc2ccc(Cl)cc2)o1)Nc1nc2c(s1)CCCC2	-11	2	i	23*	7	1
Cc1cc(Cl)ccc1OC(C)C(=O)Nc1ccccc1N1CCOCC1 (stereo not drawn)	-5	1	i	1	66*	-7
COc1ccccc1CNc1ncnc2c1cnn2-c1ccccc1	3	5	i	7	61*	-2
CCN1CCN(c2ccc(Nc3ccnc4cc5ccccc5cc34)cc2)CC1	/	/	i	/	/	/
NC(=O)c1cccc(N=Cc2ccc([N+](=O)[O-])o2)c1	/	/	i	/	/	/
CCCCOc1[nH]c2nc(-c3ccco3)n(Cc3ccco3)c(=N)c2c1C#N	3	-18	i	11	78*	-2
CCCCOc1ccc(S(=O)(=O)Nc2cc(OC)ccc2OC)cc1	4	6	i	6	70*	4
CCOC(=O)C1=C(C)OC(N)=C(C(=O)OCC)C1c1ccncc1 (stereo not drawn)	-10	1	i	/	7	-3
Cc1ccc(S(=O)(=O)Cn2nnnc2CN2CCOCC2)cc1	4	-30	i	7	-24	2
CCc1ccccc1N(CC)C(=O)CCc1nc(-c2ccc(C)cc2)no1	-26	7	i	6	95*	1
COC(=O)C1=C(C)N(C)C(C)=C(C(=O)OC)C1c1ccc(C)c([N+](=O)[O-])c1	/	/	i	/	/	/
CC1=C(C(=O)OC(C)C)C(c2cccs2)N2C(=O)CCSC2=N1 (stereo not drawn)	-12	-6	i	5	-4	-5
Cc1ccc2oc(C(=O)NCc3ccc4c(c3)OCO4)c(C)c2c1	8	4	i	7	86*	-1
Cc1cc(NC(=O)Cn2nnc3sc4c(c3c2=O)CCC(C(C)(C)C)C4)no1 (stereo not drawn)	9	30	i	5	76*	-4
Cc1cc(S(=O)(=O)N2CCN(c3c(C)cccc3C)CC2)ccc1F	-5	-10	i	/	47	-3
CCc1ccc(N=Cc2ccc(Br)cc2)cc1	/	/	i	/	/	/
SMILES	Cdc25B block	DUSP1 inh	BAP1 block	Ec RNAP inh	tolC growth inh	Hsp90 inh
CCOC(=O)C1=C(C)OC(N)=C(C(=O)OCC)C1c1cccnc1 (stereo not drawn)	4	-20	i	8	4	72*
Nc1nc2n(n1)C(c1cccc(Br)c1)CC(c1ccccc1)N2 (stereo not drawn)	-8	3	i	5	-7	-2
Cc1ccccc1C(=O)Nc1nnc(-c2ccc(F)cc2)o1	5	-4	i	-1	59	3
CCOC(=O)c1[nH]c(C)c(C(=O)Nc2cc(OC)ccc2OC)c1C	0	1	i	3	-2	0
COCCOC(=O)c1[nH]c2c(c1C)C(=O)C(C(=O)OC)C(C)C2 (stereo not drawn)	1	6	i	4	-11	-1
O=C(Nc1ccc([N+](=O)[O-])cc1)c1cccc(S(=O)(=O)N2CCCCC2)c1	/	/	i	/	/	/
c1ccc(-c2nc(N3CCCCCC3)nc(-n3ccnc3)n2)cc1	-18	-10	i	4	98*	1
COc1cccc(-c2csc(N3CCN(C(=O)C4CCCCC4)CC3)n2)c1	1	21	i	5	69*	-1
CCSC1=C(C#N)C(c2ccc(Cl)cc2)C2=C(CCCC2=O)N1 (stereo not drawn)	2	-24	i	7	96*	-2
CCc1cc2c3c(c(=O)oc2cc1O)CCCC3	2	-3	/	-83	61*	0
CCOc1cc(-c2c(C#N)c(N)nc3c2CCCC3C)ccc1O (stereo not drawn)	-4	6	i	10	86*	-3
CCC1C(=O)N=C(SCC(=O)Nc2ccc(S(N)(=O)=O)cc2)N(c2ccccc2)C1=O (stereo not drawn)	/	/	i	/	/	/
Cc1ccc(S(=O)(=O)N(Cc2ccc(F)cc2)Cc2ccco2)cc1	-1	8	i	2	66*	-6
CCC(C(=O)Nc1ccccc1OC)n1c(C(=O)OC)cc2ccsc21 (stereo not drawn)	-13	3	i	-6	71*	-4
COC(=O)c1[nH]c2ccc(Cl)cc2c1NC(=O)C1CC1	84*	-8	i	4	12	-7
O=C1SC(SCc2ccccc2)=N/C1=C\c1ccco1	4	7	/	9	1	-12
CCOc1cc(C)c(C(C)C)cc1S(=O)(=O)N1CC(C)OC(C)C1 (stereo not drawn)	-7	11	i	9	68*	1
O=C(Nc1nc(-c2cccs2)cs1)c1ccc(Cl)s1	-4	0	i	0	96*	-3
CCCc1nnc(NC(=O)c2c(O)c3cccc4c3n(c2=O)CCC4)s1	6	40	/	2	10	-2
CC(C)N=c1cc2n(-c3ccc(Cl)cc3)c3ccccc3nc-2cc1Nc1ccc(Cl)cc1	-5	-12	/	13	6	98*
O=C(CC(=O)c1ccccc1O)c1cccc(F)c1	3	-2	i	9	89*	2
CCOC(=O)C(Cc1ccc([N+](=O)[O-])cc1)N1C(=O)c2ccccc2C1=O (stereo not drawn)	/	/	i	/	/	/
CCCCNc1cc(C(=O)O)cc(S(N)(=O)=O)c1Oc1ccccc1	3	-12	/	6	11	-4
Oc1ccccc1-c1cc(-c2ccc3c(c2)OCCO3)n[nH]1	-13	4	/	4	99*	/
CCCCN(CCCNC(=O)CN1C(=O)COc2ccccc21)c1ccccc1	-20	16	/	2	61*	/
SMILES	Cdc25B block	DUSP1 inh	BAP1 block	Ec RNAP inh	tolC growth inh	Hsp90 inh
O=c1oc2ccc(Cl)cc2cc1-c1nc2sc3c(c2c(=O)[nH]1)CCCC3	/	/	i	/	/	/
C#CCSc1nnc(-c2cccc3ccccc23)o1	10	2	i	5	97*	-2
N#Cc1c(N)oc(-c2ccco2)c1-c1ccco1	8	35	/	/	6	-4
N#CC(C#N)=c1ccc2c(c1)N1C3=C(CCCC3)CC3CCCCC31N=2 (stereo not drawn)	-7	16	i	-3	82*	38
CCn1cc(C(=O)O)c(=O)c2cc(F)c(N3CCN(C(=O)Nc4ccccc4)CC3)cc21	0	-4	i	-1	100*	-3
COc1ccc(-c2nnc(SCC(=O)Nc3ccccc3OC)o2)cc1	-13	23	i	-3	4	-5
